Measurements of several laboratories.
Protocols differ between the studies behind these lines.
HTR2C: 5-hydroxytryptamine receptor 2C (HTR2C, Homo sapiens, UniProt P28335)

COc1cc(C(F)(F)F)c(OC)cc1C1CCCNC1 (centres unmarked)
Emax (HTR2C; G protein activation; agonist; BRET): 85%

Nc1ncnc2c1ncn2[C@@H]1O[C@H](C[C@@H](N)CC[C@H](N)C(=O)O)[C@@H](O)[C@H]1O
inhibition (mRNA cap guanine-N(7) methyltransferase (RNMT, Homo sapiens, UniProt O43148); enzyme activity; inhibitor; 50 µM): 85.3%

CN1CCC[C@H]1c1cccnc1
inhibition (Neuronal acetylcholine receptor; alpha3/beta4 (Rattus norvegicus, UniProt P04757+P12392); ligand displacement; radioligand; 50 µM): 65.5%

COc1cc2c(cc1OC)-c1c(OC)c(OC)cc3c1[C@H](C2)N(C)CC3
inhibition (5-hydroxytryptamine receptor 2B (HTR2B, Homo sapiens, UniProt P41595); ligand displacement; radioligand; 10 µM): 92%

c1cncc([C@@H]2CCCN2)c1
inhibition (HTR2C; ligand displacement; 50 µM): -12.7%

[2H]c1c([2H])c([C@]2([2H])CCCN2C(=O)C(C)(C)Oc2ccc3cn[nH]c3c2)c([2H])c([2H])c1C([2H])([2H])[2H]
remaining binding (BMP-2-inducible protein kinase (BMP2K, Homo sapiens, UniProt Q9NSY1); binding; competition with immobilised ligand; 1 µM): 77%

CC(C)CC(=O)OC[C@H]1O[C@@](C#N)(c2ccc3c(N)ncnn23)[C@H](O)[C@@H]1O
inhibition (HTR2C; cell-free assay; 20 µM): 10%

CCOC(=O)Cc1c2c3c(cc(OC)c(OC)c3c3cc(OC)c(OC)cc13)CCN2C
inhibition (HTR2C; ligand displacement; radioligand; 10 µM): 6%
